The source made the active and inactive calls. No cut-off for these calls is given here.

Experimental findings from ChEMBL document CHEMBL3351942, “Rexinoids isolated from Sophora tonkinensis with a gene expression profile distinct from the synthetic rexinoid bexarotene” (J Nat Prod, 2014) are described below.

Test [1] addresses T1, Retinoic acid receptor RXR-alpha (Homo sapiens) (UniProt P19793).
T1 sequence (whole entry): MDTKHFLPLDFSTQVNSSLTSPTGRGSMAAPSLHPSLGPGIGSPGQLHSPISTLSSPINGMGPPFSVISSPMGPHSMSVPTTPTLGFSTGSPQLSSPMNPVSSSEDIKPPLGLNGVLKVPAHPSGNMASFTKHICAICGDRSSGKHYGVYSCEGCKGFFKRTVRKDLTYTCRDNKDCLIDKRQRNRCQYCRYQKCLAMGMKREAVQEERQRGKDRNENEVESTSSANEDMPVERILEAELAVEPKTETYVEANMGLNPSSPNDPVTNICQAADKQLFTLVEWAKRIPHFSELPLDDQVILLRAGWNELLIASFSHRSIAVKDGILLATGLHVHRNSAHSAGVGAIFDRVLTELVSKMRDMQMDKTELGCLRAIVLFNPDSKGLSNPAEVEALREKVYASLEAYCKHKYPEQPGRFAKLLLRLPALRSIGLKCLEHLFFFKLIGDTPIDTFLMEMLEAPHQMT
In words: Agonist activity at human RXR-alpha expressed in HEK293 cells coexpressing with pCMX-beta-gal at 10 uM after 24 to 48 hrs by luciferase reporter gene assay in presence of PA452 pan-antagonist. The class given is cell-based. The method in brief:
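RXRα reporter in HEK293: cotransfected with RXRα expression vector, luciferase reporter and pCMX-β-gal. Eight hours after transfection, cells were treated with test compound at 10 μM with or without the RXR pan-antagonist PA452 (10 μM). Luciferase was normalized to β-galactosidase. Means ± SD of three determinants; representative of three experiments; one-way ANOVA with Bonferroni's t-test.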

Test [2] has as its system F9. In words: Activation of RAR/RXR heterodimer in mouse F9 cells assessed as increase in CYP26A1 mRNA level at 10 uM by quantitative RT-PCR analysis. The test is classed as cell-based. In short, it runs like this: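 F9 teratocarcinoma cells on 0.2% gelatin-coated dishes in DMEM/10% FBS; 24 h exposure with or without atRA (0.1 μM). CYP26A1 mRNA by qRT-PCR normalized to β-actin, fold vs vehicle; means ± SD of three determinants, one of three experiments; ANOVA/Bonferroni.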

The species named for test [3] is Homo sapiens. The test is described as follows: Activation of RXR/VDR heterodimer in human hepatoma cells assessed as increase in CYP24A1 mRNA level at 10 uM by quantitative RT-PCR analysis. The class given is cell-based. In short, it runs like this:
(§1)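 HLE hepatoma cells treated 24 h with or without VD3 (0.1 μM); CYP24A1 mRNA by SYBR green qRT-PCR normalized to β-actin (delta-delta Ct), fold over vehicle; means ± SD of three determinants, representative of three experiments.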

The species named for test [4] is Homo sapiens. The test is described as follows: Activation of RXR/VDR heterodimer in human hepatoma cells assessed as increase in CYP24A1 mRNA level at 10 uM in presence of VDR agonist calcitriol by quantitative RT-PCR analysis. The test is classed as cell-based. The method in brief: as §1
Test [5] is described as follows: Activation of LXR in mouse C2C12 cells assessed as induction of ApoE mRNA expression at 10 uM after 24 hrs in presence of T0901317 by quantitative RT-PCR analysis. The class given is cell-based. In short, it runs like this: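 C2C12 myoblasts grown in DMEM/10% FBS, differentiated at confluence in 2% horse serum, medium changed every other day for 5 days; myotubes treated 24 h with or without T0901317 (1 μM). Total RNA, DNase-treated, oligo(dT) RT from 0.5 μg, SYBR green qPCR; normalized to β-actin (delta-delta Ct), fold over vehicle; mean ± SD of four determinants, one of two experiments.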

The target in test [6] is T2, Peroxisome proliferator-activated receptor delta (Mus musculus) (UniProt P35396).
T2 sequence (whole entry): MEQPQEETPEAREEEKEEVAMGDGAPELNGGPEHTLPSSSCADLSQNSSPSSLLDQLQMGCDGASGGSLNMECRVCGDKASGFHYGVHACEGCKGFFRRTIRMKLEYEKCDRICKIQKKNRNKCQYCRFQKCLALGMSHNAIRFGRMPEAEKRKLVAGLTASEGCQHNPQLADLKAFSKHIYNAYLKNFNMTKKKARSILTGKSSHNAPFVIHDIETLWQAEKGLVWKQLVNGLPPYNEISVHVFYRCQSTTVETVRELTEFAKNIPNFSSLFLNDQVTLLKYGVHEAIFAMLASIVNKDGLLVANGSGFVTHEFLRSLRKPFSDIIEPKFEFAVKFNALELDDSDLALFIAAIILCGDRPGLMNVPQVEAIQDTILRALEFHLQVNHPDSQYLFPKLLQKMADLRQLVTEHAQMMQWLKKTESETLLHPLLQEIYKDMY
In words: Activation of PPARdelta in mouse C2C12 cells assessed as induction of FABP3 mRNA expression at 10 uM after 24 hrs in presence of GW501516 by quantitative RT-PCR analysis. The test is classed as cell-based. The method in brief: (§2)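 Differentiated C2C12 myotubes (2% horse serum, 5 days) exposed 24 h with or without PPARδ agonist GW501516 (1 μM). mRNA quantified by SYBR green real-time RT-PCR, normalized to β-actin by delta-delta Ct, and expressed as fold induction vs vehicle; means ± SD of four determinants from one of two independent experiments; one-way ANOVA with Bonferroni.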

In test [7] the target is T2, Peroxisome proliferator-activated receptor delta (Mus musculus). In words: Activation of PPARdelta in mouse C2C12 cells assessed as induction of CPT1A mRNA expression at 10 uM after 24 hrs in presence of GW501516 by quantitative RT-PCR analysis. The test is classed as cell-based. In short, it runs like this:
as §2

Test [8] has as its target T1, Retinoic acid receptor RXR-alpha (Homo sapiens). The test is described as follows: Binding affinity to RXRalpha (unknown origin) by receptor-SRC1 cofactor complex formation assay. The method in brief:
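Ligand-dependent binding of RXR isotype to coactivator SRC-1 in an NR cofactor kit, detected with HRP-conjugated anti-RXR antibody at OD450. The full agonist CD3254 defined 100% and vehicle 0%. Efficacy was taken as maximum B/Bmax% and potency as EC50.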

Test [9] addresses T3, Peroxisome proliferator-activated receptor alpha (Homo sapiens) (UniProt Q07869).
T3 sequence (whole entry): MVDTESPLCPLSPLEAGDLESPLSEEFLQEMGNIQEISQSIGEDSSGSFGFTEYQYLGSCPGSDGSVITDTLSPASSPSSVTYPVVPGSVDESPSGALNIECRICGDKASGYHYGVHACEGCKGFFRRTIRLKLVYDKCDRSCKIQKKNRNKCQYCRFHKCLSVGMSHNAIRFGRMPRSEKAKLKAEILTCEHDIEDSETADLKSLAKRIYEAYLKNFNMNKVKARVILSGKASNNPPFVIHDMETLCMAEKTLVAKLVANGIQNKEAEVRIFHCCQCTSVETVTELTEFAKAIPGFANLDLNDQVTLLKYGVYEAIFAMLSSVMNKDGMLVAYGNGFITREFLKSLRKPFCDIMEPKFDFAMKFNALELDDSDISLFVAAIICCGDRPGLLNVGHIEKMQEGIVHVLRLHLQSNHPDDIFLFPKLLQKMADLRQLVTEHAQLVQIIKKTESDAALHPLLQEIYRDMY
The test is described as follows: Activation of PPARalpha (unknown origin) by receptor-CBP cofactor complex formation assay. In short, it runs like this: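 Cell-free cofactor recruitment ELISA: ligand-dependent binding of PPAR isotypes to CBP, detected by HRP-conjugated anti-PPAR antibody at OD450. Full agonists GW7647 (α), GW1929 (γ), GW501516 (δ) define 100%, vehicle 0%; efficacy as maximum B/Bmax% and potency as EC50.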

As for `CC(C)=CCc1cc([C@@H]2CC(=O)c3ccc(O)c(CC=C(C)C)c3O2)cc2c1OC(C(C)(C)O)C2` (some centres undefined), the outcome in test [1], in test [4], in test [8] and in test [9] was inactive. Further, the result in test [2], in test [3], in [5], in [6] and in test [7] was Active.
